APJ antagonist – APJ receptor antagonism; CHO-K1 APJ beta-arrestin complementation, luminescence; hit rate 0.32% among 330,000; inhibition, % at 20 µM; AID 2521;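 active = inhibition above about 40% at 20 µM, limit read from the data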;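 also: cells challenged with 10 nM apelin-13 agonist together with compound; plate controls were apelin-13 plus DMSO wells for no effect and DMSO wells lacking apelin-13 for full effect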
EBI2 antag – EBI2 (human) antagonism. P32249. EBI2 beta-arrestin recruitment, luminescence, 7a,25-OHC stimulated. inhibition, % at 5 µM. hit rate 0.81% among 360,000. AID 651636; in the data active = inhibition above about 38%;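 also: enzyme fragment complementation signal reports receptor beta-arrestin coupling in cells; 0% = agonist plus DMSO wells and 100% = wells without agonist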
Target sequence (P32249 whole entry, looked up, the tested form may be a part): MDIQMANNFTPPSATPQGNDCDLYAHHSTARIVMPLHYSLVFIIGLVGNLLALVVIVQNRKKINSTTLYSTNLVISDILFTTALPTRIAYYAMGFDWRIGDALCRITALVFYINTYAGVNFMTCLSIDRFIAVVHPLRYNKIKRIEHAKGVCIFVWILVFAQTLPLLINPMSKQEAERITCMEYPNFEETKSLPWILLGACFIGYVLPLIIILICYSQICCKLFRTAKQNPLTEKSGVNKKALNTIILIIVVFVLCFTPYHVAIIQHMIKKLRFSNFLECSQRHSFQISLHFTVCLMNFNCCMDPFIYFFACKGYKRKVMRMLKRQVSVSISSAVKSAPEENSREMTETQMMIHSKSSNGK
CCR6 antagonist – blocks CCL20-driven beta-arrestin recruitment at human CCR6 | P51684 | CHO-K1 CCR6 PathHunter beta-arrestin, luminescence, CCL20-stimulated | inhibition, % at 20 µM | hit rate 0.49% among 340,000 | AID 493098;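 active = compounds whose inhibition of the agonist-driven luminescence signal at 20 µM reaches about 50%, limit read from the data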;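 also: cells stimulated with CCL20 at 14 nM final; plate controls were DMSO with CCL20 for no effect and DMSO without agonist for full effect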
APJ agonist – APJ receptor agonism; hit rate 0.11% among 330,000; activation, % at 20 µM; AID 2520; CHO-K1 APJ PathHunter beta-arrestin, luminescence; 0% DMSO wells, 100% apelin;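 active = activation more than six SD over the plate average, tested at 20 µM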;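 also: 0% = DMSO alone and 100% = apelin-13 at 10 nM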
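Assay system: CHO-K1 APJ beta-arrestin complementation cell line / Compound: single test compound dose, 20 µM final, 1% DMSO / Times: overnight seeding, 90 min compound at 25 °C, 1 h detection / Technique: beta-gal luminescence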
CXCR6 inh – CXCR6 (human) receptor inhibition. CHO-K1 PathHunter CXCR6 beta-arrestin, luminescence. inhibition, % at 20 µM. AID 602244. O00574. hit rate 0.36% among 360,000; in the data active = inhibition above about 34%, passing the limit was not always enough;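 also: antagonist mode with CXCL16 agonist at 10 nM final; 0% = 10 nM CXCL16 with DMSO and 100% = unstimulated wells without agonist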
APJ ag confirm – confirmation of human APJ apelin receptor agonists; AID 2764; shares compounds with APJ agonist; activation, % at 20 µM; hit rate 10% among 310; CHO-K1 APJ PathHunter beta-arrestin, luminescence;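 active = activation above 40%, taking the highest of four retests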;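 also: plate controls were DMSO wells for no effect and apelin-13 at 10 nM for full effect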
APJ antag conf – APJ receptor antagonism confirmation; shares compounds with APJ antagonist; hit rate 66% among 950; inhibition, % at 20 µM; AID 2766; APJ beta-arrestin recruitment, luminescence, antagonist mode; in the data active = inhibition above about 50%
CXCR6 confirm – confirmation of human CXCR6 receptor antagonists. shares compounds with CXCR6 inh. CHO-K1 CXCR6 PathHunter beta-arrestin, luminescence. inhibition, % at 20 µM. hit rate 65% among 700;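 active = mean inhibition over four retests above 40%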;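 also: receptor stimulated with 10 nM CXCL16 agonist; beta-galactosidase fragment complementation upon beta-arrestin recruitment to receptor; plate controls were CXCL16 plus DMSO for no effect and DMSO without CXCL16 for full effect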
* = called active by the depositor; nt = no result given. Compounds with a hit are over-represented: about 1.5% of the library has one in this group of screens.

SMILES	APJ antagonist	EBI2 antag	CCR6 antagonist	APJ agonist	CXCR6 inh	APJ ag confirm	others
Cc1nn(-c2ccccc2)c(Cl)c1C(=O)N1CCN(c2ncnc3c2cnn3-c2ccccc2)CC1	-39	-67	-23	18*	7	30
CCCCCN=C(N)N/N=C/c1c[nH]c2ccc(OC)cc12	-20	5	55*	35*	27	39
O=C(CNS(=O)(=O)c1ccccc1)OCC(=O)c1cccc([N+](=O)[O-])c1	46*	3	47	-4	31	nt	APJ antag conf=87*
N/C(=N\OS(=O)(=O)c1ccc2ccccc2c1)c1ccncc1	-31	-22	-27	28*	-19	68*
O=C1C(=Cc2cccn2-c2ccc(O)cc2)C(=O)c2ccccc21	-9	7	25	-4	8	nt
CCOc1ccc(/C=C/[N+](=O)[O-])c2ccccc12	-24	10	nt	16*	60*	-3	CXCR6 confirm=52*
CCN1CCN(CCNC(=O)c2cc(Cl)c(NC(=O)C3=C(C)OCCS3)cc2OC)CC1	-13	7	-7	24*	5	2
O=C(N/C(=C/c1ccc(Cl)cc1)c1nc2ccccc2[nH]1)c1ccco1	8	0	6	0	-2	nt
COc1ccc(C(=O)O/N=C(\N)c2ccccc2Cl)cc1OC	-40	-12	-15	11*	-18	39
COc1cc(CNC(=O)OCC(C)C)cc(OC)c1OC	4	-2	4	18*	-4	6
CC1=CC(=O)C(C(C)C)=C/C1=N/OS(=O)(=O)c1ccccc1	-35	-44	7	185*	-3	78*
COc1ccc(CCC(=O)Nc2nnc(C(C)(C)C)s2)cc1	2	6	7	0	-27	nt
COc1ccc(-n2c(C)nn(CCOc3ccccc3)c2=O)cc1	-1	12	-15	-1	-10	nt
COc1ccc(C(=O)N2CCN(CCNC(=O)C(=O)Nc3ccc(F)cc3)CC2)cc1	12	4	-2	-3	-3	nt
Cc1ccc(C2C(C#N)=C(N)Oc3nc(-c4ccccc4)[nH]c32)o1 (stereo not drawn)	-1	-19	-18	30*	-9	15
Cc1cc(C(=O)N2CCc3ccccc3C2)c(C)o1	nt	-7	1	nt	19	nt
CCN(CC(=O)N1CCCC1)S(=O)(=O)c1cc(C)ccc1OC	9	6	16	30*	4	7
COC1=C(N)C(=O)c2nc(C)ccc2C1=O	nt	-40	-13	nt	-16	nt
CCN1C(=O)c2ccccc2S(=O)c2ccc(C(=O)NCc3ccccn3)cc21 (stereo not drawn)	1	-3	12	-3	-4	nt
O=C1CCCC(=NCc2ccco2)C1	-1	-2	0	-5	4	nt
CC(C)c1cccc(C2=CC(=O)C[C@H](c3ccc(F)cc3)C2)c1	1	18	20	-5	2	nt
COCCCNS(=O)(=O)c1ccc2[nH]c3c(c2c1)CCCCC3	-9	-1	7	0	-13	nt
O=C1O[C@@H](c2ccccc2)C[C@@H](O)[C@H](O)CCCCc2ccccc21	nt	-7	nt	nt	8	nt
CN(C)S(=O)(=O)c1ccc(-c2csc(N/N=C/c3ccco3)n2)cc1	-40	-44	-14	24*	-2	44*
COC(=O)/C(N=Nc1cccc(C(F)(F)F)c1)=C(\C)O	-12	3	15	-2	4	nt
COc1ccc(C)cc1S(=O)(=O)N(C)CC(=O)NCc1ccco1	-28	-14	1	25*	1	25

Screening results deposited in PubChem BioAssay by Sanford-Burnham Center for Chemical Genomics.
